Test results reported in ChEMBL document CHEMBL1124581, “Synthesis and hypolipidemic and antidiabetogenic activities of beta,beta,beta',beta'-tetrasubstituted, long-chain dioic acids” (J Med Chem, 1989).

Columns and labels:
[1] = test system: Rattus norvegicus; assay: Hypolipidemic activity in rats by evaluating the plasma triacylglycerol level at a dose of 10 mg/kg for seven days; format: functional
How it was run: (§1)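 Male Lewis rats, 150–180 g, fed standard chow ad libitum. Compound given orally as a suspension in 1% aqueous tylose; controls received vehicle. Blood taken from the retrobulbar venous plexus 3 h after dosing. Plasma cholesterol and triacylglycerols measured spectrophotometrically with enzymatic kits.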

[2] = test system: Rattus norvegicus; assay: Hypolipidemic activity in rats by evaluating the plasma cholesterol level at a dose of 10 mg/kg for seven days; format: functional; how it was run: as §1
[3] = test system: Rattus norvegicus; assay: In vivo lipid synthesis as percent of nontreated control by incorporation of 3H20 into 3-beta-hydroxysterols in rat, at 0.1%(w/w) in diet for three days
[4] = species on record: Rattus norvegicus; assay: Percent of hypolipidemic activity in rats by evaluating the plasma triacylglycerol level at 0.1%(w/w) in diet for three days; format: functional
How it was run: (§2)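 Rats treated 3 days with 0.1% (w/w) analogue in diet. Plasma triacylglycerols and cholesterol (mg %) compared with untreated rats (mean ± SD, n = 3).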

[5] = test system: Rattus norvegicus; assay: In vivo percent inhibition of lipid synthesis, by incorporation of 3H20 into liver saponified fatty acids in rat, at 0.1%(w/w) in diet for three days; format: functional; details: values are per cent of control
How it was run: (§3)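 Rats fed for 3 consecutive days a carbohydrate-rich fat-free diet containing analogue (0.1% w/w for core-substituted series; 0.25% w/w for chain-length homologues). 10 mCi 3H2O given ip; liver taken 1 h later. 3H2O incorporation into liver saponified fatty acids and 3-β-hydroxysterols is expressed as % of untreated rats (untreated n = 3 or 4, mean ± SD).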

[6] = target: Peroxisomal bifunctional enzyme (Rattus norvegicus) (UniProt P07896); assay: Percent of liver peroxisomal enoyl-CoA hydratase activity in rats
[7] = species on record: Rattus norvegicus; assay: Percent of hypolipidemic activity in rats by evaluating the plasma cholesterol level at 0.1%(w/w) in diet for three days; format: functional; how it was run: as §2
[8] = species on record: Rattus norvegicus; assay: Inhibition of lipid synthesis, by incorporation of 3H20 into saponified fatty acids in cultured rat hepatocytes; format: functional; details: Hepatocyte, read-out: I50
How it was run: (§4)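 Cultured rat hepatocytes incubated with varying concentrations of homologue. 3H2O incorporation into saponified fatty acids and 3-β-hydroxysterols measured. I50 = concentration (mM) giving 50% inhibition.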

[9] = target: Peroxisomal bifunctional enzyme (Rattus norvegicus) (UniProt P07896); assay: Liver peroxisomal enoyl-CoA hydratase activity in rats
[10] = target: T1, ATP-citrate synthase (Rattus norvegicus, UniProt P16638); assay: Inhibition against ATP-citrate lyase in rat liver; format: tissue-based
T1 sequence (P16638 whole entry): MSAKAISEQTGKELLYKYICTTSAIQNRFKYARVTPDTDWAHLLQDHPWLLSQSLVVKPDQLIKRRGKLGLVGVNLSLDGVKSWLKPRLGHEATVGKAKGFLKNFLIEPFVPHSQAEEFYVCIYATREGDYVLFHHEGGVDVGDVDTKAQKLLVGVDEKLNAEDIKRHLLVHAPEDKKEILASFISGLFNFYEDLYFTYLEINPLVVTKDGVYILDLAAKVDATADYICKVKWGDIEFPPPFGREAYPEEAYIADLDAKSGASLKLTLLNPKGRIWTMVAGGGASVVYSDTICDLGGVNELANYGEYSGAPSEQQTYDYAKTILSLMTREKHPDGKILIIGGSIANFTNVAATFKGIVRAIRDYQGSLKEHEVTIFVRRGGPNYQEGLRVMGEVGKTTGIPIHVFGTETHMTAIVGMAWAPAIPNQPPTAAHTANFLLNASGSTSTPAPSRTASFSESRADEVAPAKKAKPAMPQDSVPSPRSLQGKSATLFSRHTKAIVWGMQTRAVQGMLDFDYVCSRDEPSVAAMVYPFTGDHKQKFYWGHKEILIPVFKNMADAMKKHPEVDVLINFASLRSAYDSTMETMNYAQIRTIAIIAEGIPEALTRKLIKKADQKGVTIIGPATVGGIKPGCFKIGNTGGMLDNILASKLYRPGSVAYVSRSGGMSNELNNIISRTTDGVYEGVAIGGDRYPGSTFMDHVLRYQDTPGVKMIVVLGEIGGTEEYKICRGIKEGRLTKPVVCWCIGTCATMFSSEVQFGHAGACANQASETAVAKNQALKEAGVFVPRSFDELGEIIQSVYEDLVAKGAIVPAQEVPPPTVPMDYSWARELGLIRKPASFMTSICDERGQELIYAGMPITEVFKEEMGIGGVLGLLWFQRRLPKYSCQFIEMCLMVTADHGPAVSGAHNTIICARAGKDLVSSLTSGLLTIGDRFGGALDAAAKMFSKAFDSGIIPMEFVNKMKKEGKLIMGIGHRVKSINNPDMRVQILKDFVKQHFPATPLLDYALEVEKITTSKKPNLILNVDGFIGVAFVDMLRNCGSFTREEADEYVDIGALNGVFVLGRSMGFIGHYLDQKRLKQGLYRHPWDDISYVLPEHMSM
How it was run: (§5)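 Liver citrate lyase activity measured across varying concentrations of homologue. Ki (mM) determined from a Dixon plot.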

[11] = species on record: Rattus norvegicus; assay: Percent inhibition of lipid synthesis by incorporation of 3H20 into saponified fatty acids in rat; format: functional; design: concentration or dose not given beside the values; how it was run: as §3
[12] = species on record: Rattus norvegicus; assay: Inhibition of lipid synthesis, by incorporation of 3H20 into 3-beta-hydroxysterols in cultured rat hepatocytes; format: functional; details: Hepatocyte, read-out: I50; how it was run: as §4
[13] = target: T1, ATP-citrate synthase; assay: Inhibition against ATP-citrate lyase in liver; format: tissue-based; how it was run: as §5
[14] = species on record: Rattus norvegicus; assay: Hypolipidemic activity in rats by evaluating the plasma cholesterol level at 0.1%(w/w) in diet for three days
[15] = target: T1, ATP-citrate synthase; assay: Inhibition against ATP-citrate lyase in rat liver.; how it was run: as §5
[16] = species on record: Rattus norvegicus; assay: Hypolipidemic activity in rats by evaluating the plasma triacylglycerol level at 0.00 (% w/w)in diet; format: functional
How it was run: (§6)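 Hebrew University strain rats, 140–160 g, starved 48 h, then pair-refed for 3 consecutive nights a 15-g meal of high-carbohydrate fat-free powdered diet, with or without analogue mixed into the diet at the stated % (w/w). The morning after the last meal, 10 mCi 3H2O in saline given ip; rats killed 1 h later. Readouts: liver lipid 3H2O incorporation, plasma lipids, peroxisomal enoyl-CoA hydratase, CN-insensitive palmitoyl-CoA oxidation. Mean ± SD, n = 4.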

[17] = target: Enoyl-CoA hydratase (Rattus norvegicus) (UniProt P07896); assay: Liver peroxisomal enoyl-CoA hydratase activity in rats, at 0.00(w/w) in diet; how it was run: as §6
[18] = target: Enoyl-CoA hydratase (Rattus norvegicus) (UniProt P07896); assay: Liver peroxisomal palmitoyl-CoA oxidation activity in rats, at 0.30(w/w) in diet; how it was run: as §6
[19] = species on record: Rattus norvegicus; assay: Inhibition of lipid synthesis, evaluated by incorporation of 3H20 at 0.00(w/w) into liver saponified fatty acids in rat; format: functional
[20] = target: Enoyl-CoA hydratase (Rattus norvegicus) (UniProt P07896); assay: Liver peroxisomal palmitoyl-CoA oxidation activity in rats, at 0.00(w/w) in diet; how it was run: as §6
[21] = target: Enoyl-CoA hydratase (Rattus norvegicus) (UniProt P07896); assay: Liver peroxisomal palmitoyl-CoA oxidation activity in rats, at 0.15(w/w) in diet; how it was run: as §6
[22] = species on record: Rattus norvegicus; assay: Inhibition of lipid synthesis, evaluated by incorporation of 3H20 at 0.00(w/w) into liver cholesterol in rat; format: functional
[23] = species on record: Rattus norvegicus; assay: Inhibition of lipid synthesis, evaluated by incorporation of 3H20 at 0.30(w/w) into liver saponified fatty acids in rat; format: functional
[24] = species on record: Rattus norvegicus; assay: Hypolipidemic activity in rats by evaluating the plasma triacylglycerol level at 0.30 (% w/w)in diet; format: functional; how it was run: as §6
[25] = species on record: Rattus norvegicus; assay: Inhibition of lipid synthesis, evaluated by incorporation of 3H20 at 0.15(w/w) into liver cholesterol in rat; format: functional
[26] = species on record: Rattus norvegicus; assay: Hypolipidemic activity in rats by evaluating the plasma triacylglycerol level at 0.15 (% w/w)in diet; format: functional; how it was run: as §6
[27] = species on record: Rattus norvegicus; assay: Hypolipidemic activity in rats by evaluating the plasma cholesterol level at 0.15 dose (% w/w) in diet; format: functional; how it was run: as §6
[28] = species on record: Rattus norvegicus; assay: Inhibition of lipid synthesis, evaluated by incorporation of 3H20 at 0.30(w/w) into liver cholesterol in rat; format: functional
[29] = species on record: Rattus norvegicus; assay: Hypolipidemic activity in rats by evaluating the plasma cholesterol level at 0.30 dose (% w/w) in diet; format: functional; how it was run: as §6
[30] = species on record: Rattus norvegicus; assay: Hypolipidemic activity in rats by evaluating the plasma cholesterol level at 0.00 dose (% w/w) in diet; format: functional; how it was run: as §6
[31] = target: T1, ATP-citrate synthase; assay: Inhibition against ATP-citrate lyase in liver.; format: tissue-based
How it was run: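 Liver ATP-citrate lyase activity was followed across varying inhibitor concentrations, and Ki was derived from a Dixon plot. The methods otherwise refer to an earlier report.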

Chain of Peroxisomal bifunctional enzyme (Rattus norvegicus) (P07896 whole entry, looked up): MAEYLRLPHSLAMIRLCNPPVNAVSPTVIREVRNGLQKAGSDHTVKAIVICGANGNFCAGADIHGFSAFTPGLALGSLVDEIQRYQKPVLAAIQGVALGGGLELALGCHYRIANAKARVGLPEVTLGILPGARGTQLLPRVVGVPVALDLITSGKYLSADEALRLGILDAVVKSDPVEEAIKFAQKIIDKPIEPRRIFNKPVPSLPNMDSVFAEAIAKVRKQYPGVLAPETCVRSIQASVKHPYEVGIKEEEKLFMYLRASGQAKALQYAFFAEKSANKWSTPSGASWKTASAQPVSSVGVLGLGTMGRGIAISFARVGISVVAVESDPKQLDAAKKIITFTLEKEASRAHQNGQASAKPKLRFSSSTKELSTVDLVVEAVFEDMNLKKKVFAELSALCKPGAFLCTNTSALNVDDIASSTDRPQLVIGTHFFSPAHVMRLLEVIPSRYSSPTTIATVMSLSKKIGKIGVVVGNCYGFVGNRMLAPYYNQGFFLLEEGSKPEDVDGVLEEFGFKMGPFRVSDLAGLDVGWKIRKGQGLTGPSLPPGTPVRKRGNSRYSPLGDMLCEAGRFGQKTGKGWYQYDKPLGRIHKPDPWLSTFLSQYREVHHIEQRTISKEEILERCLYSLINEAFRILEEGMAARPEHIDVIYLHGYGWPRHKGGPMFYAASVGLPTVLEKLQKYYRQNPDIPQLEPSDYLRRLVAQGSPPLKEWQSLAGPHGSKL
Chain of Enoyl-CoA hydratase (Rattus norvegicus) (P07896 whole entry): as the sequence (P07896 whole entry, looked up) above

| Compound | Hypolipidemic activity [1] | Activity (mg) [2] | Incorporation [3] | Activity [4] | residual activity [5] | Activity (uM min-1 mg-1) [6] | IC50 [8] | Activity (uM min-1 mg-1) [9] | Fatty acid synthesis (% of untreated control) [11] | IC50 [12] | also measured |
| --- | --- | --- | --- | --- | --- | --- | --- | --- | --- | --- | --- |
| CC(C)(CCCCCCCCCC(C)(C)CC(=O)O)CC(=O)O | 112% | 72% | – | – | – | – | – | – | – | – | – |
| CC(C)(C/C=C\c1ccc(/C=C\CC(C)(C)CC(=O)O)cc1)CC(=O)O | – | – | 97% | 98% | 72% | 4.5 | – | – | – | – | Activity [7]: 47% |
| CC(C)(CCCCCCC(C)(C)CC(=O)O)CC(=O)O | – | – | – | – | – | – | 300 µM | 7.5 | 80% | 200 µM | Ki [10]: 310 µM |
| CC(C)(CCCCCCCCCCCCCCCCC(C)(C)CC(=O)O)CC(=O)O | – | – | – | – | – | – | 400 µM | 3.5 | 158% | 400 µM | Ki [13]: 320 µM |
| CC(C)(CCCC1CCC(CCCC(C)(C)CC(=O)O)CC1)CC(=O)O (stereo not given) | – | – | 71% | 63% | 79% | 14 | – | – | – | – | Plasma cholesterol [14]: 42 mg % |
| CC(C)(CCCCCCCCC(C)(C)CC(=O)O)CC(=O)O | 126% | 70% | – | – | – | – | 100 µM | 16.3 | 66% | 100 µM | Ki [15]: 56 µM |
| CC(C)(CCCCCCCCCCCCC(C)(C)CC(=O)O)CC(=O)O | 130% | 73% | – | – | – | – | 150 µM | 17.5 | 48% | 150 µM | Ki [13]: 46 µM |
| O=C(O)CC(CCCCCCCCCCC(CC(=O)O)(c1ccccc1)c1ccccc1)(c1ccccc1)c1ccccc1 | – | – | – | – | – | – | – | – | – | – | Activity (mg) [16]: 131%; Activity (umol/mg.of protein. min) (µmol/mg protein/min) [17]: 0.45; Activity (nmol/mg.of protein. min) (nmol/mg protein/min) [18]: 7.2; Activity (umol/g.of liver 75.min) [19]: 118 µmol/g liver/75 min; Activity (nmol/mg.of protein. min) (nmol/mg protein/min) [20]: 4.8; Activity (nmol/mg.of protein. min) (nmol/mg protein/min) [21]: 4.4; Activity (umol/g.of liver 75.min) [22]: 3.9 µmol/g liver/75 min; Activity (umol/g.of liver 75.min) [23]: 123 µmol/g liver/75 min; Activity (mg) [24]: 101%; Activity (umol/g.of liver 75.min) [25]: 4.3 µmol/g liver/75 min; Activity (mg) [26]: 127%; Activity (mg) [27]: 70%; Activity (umol/g.of liver 75.min) [28]: 3.4 µmol/g liver/75 min; Activity (mg) [29]: 58%; Activity (mg) [30]: 70.5% |
| CC(C)(CCCCCCCCCCC(C)(C)CC(=O)O)CC(=O)O | 111% | 58% | 40% | 49% | 48% | 10.7 | 80 µM | 31 | 29% | 80 µM | Plasma cholesterol [14]: 32 mg %; Ki [31]: 16 µM |
| CC(C)(CCCCCCCCCCCC(C)(C)CC(=O)O)CC(=O)O | 113% | 73% | – | – | – | – | – | – | – | – | – |
| CC(C)(CCCc1ccc(CCCC(C)(C)CC(=O)O)cc1)CC(=O)O | – | – | 65% | 84% | 63% | 12 | – | – | – | – | Activity [7]: 36% |
| CC(C)(CCCCCCCCCCCCCCC(C)(C)CC(=O)O)CC(=O)O | – | – | – | – | – | – | 300 µM | 5 | 113% | 300 µM | Ki [13]: 260 µM |
| CC(C)(C/C=C\c1ccc(/C=C/CC(C)(C)CC(=O)O)cc1)CC(=O)O | – | – | 37% | 25% | 50% | 10.5 | – | – | – | – | Activity [7]: 37% |
| CC(C)(C/C=C/c1ccc(/C=C/CC(C)(C)CC(=O)O)cc1)CC(=O)O | – | – | 57% | 41% | 57% | 18.6 | – | – | – | – | Activity [7]: 28% |
